Screens: PubChem, several laboratories
GRIN3A LBD mod: binders of NR3A ligand-binding domain, primary screen, biophysical, differential scanning fluorimetry, uHTS. Glutamate receptor ionotropic, NMDA 3A (GRIN3A) ligand-binding domain. NR3A LBD differential scanning fluorimetry, Tm shift; 0% = protein alone, 100% = glycine-bound protein. Tm shift relative to glycine control, % at 25 µM. 2.5% of 340,000 active;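 active = melting temperature shift of at least 10% of the positive control shift, at one fixed dose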
EBNA-1 inhibitor: EBNA-1 DNA-binding inhibitors, primary screen, biochemical, fluorescence polarization; inhibition, % at 14.8 µM; 0.34% of 300,000 active; in the data active = inhibition above about 28%
FID counter: compounds displacing fluorescent DNA intercalator, primary screen, artefact control for HCV NS3 helicase inhibitor project, biochemical, FID fluorescence | DNA fluorescent intercalator displacement | 0.17% of 290,000 active | inhibition, % at 7.9 µM | AID 1845, 2009; in the data active = inhibition above about 37%;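 note: 0% = vehicle and 100% = reference compound; higher means more ethidium bromide displaced from hairpin DNA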
HCV NS3 hel inh: inhibitors of HCV NS3 helicase, primary screen, biochemical, Cy5 molecular beacon fluorescence | Hepatitis C virus NS3 helicase | NS3 helicase DNA unwinding | inhibition, % at 10.9 µM | 0.56% of 290,000 active | AID 1800, 2009;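 active = inhibition above the mean of all tested compounds plus 3 SD, set per campaign, cut at about 35% in these data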;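 note: 0% = DMSO wells and 100% = thioflavine S control wells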
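Measured by: Cy5 fluorescence, 0 and 60 min reads / Assay system: NS3 helicase fragment of HCV / Control set: low DMSO, high thioflavine S at 110 µM / Times: 1 h reaction at 25 °C, ATP-initiated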
FGF22 binding: binders of human FGF22 protein, primary screen, FGF22 synaptogenesis inhibitor project, biophysical, thermal shift, single point. recombinant FGF22 thermal shift, SYPRO orange fluorescence; percent of sucrose octasulfate shift, DMSO zero. activity (Tm shift, normalised), % at 9.99 µM. AID 651658, 2012. Fibroblast growth factor 22 (Homo sapiens), Q9HCT0. 1.5% of 340,000 active;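 active = mean Tm shift, scaled 0 neutral to 100 positive control, at about 1.3% or above, every replicate too, limit read from the data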
Target sequence (Q9HCT0 whole entry, looked up): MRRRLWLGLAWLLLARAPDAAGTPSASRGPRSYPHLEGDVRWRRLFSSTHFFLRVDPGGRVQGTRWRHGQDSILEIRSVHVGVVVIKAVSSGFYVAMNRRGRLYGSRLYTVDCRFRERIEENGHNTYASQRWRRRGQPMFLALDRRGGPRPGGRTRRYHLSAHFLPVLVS
ZTA counter: ZTA (EBV) inhibition in EBNA-1 counter-screen | ZTA-DNA binding, fluorescence polarization | inhibition, % at 11 µM | P03206 | 0.15% of 320,000 active; in the data active = inhibition above about 33%
Target sequence (P03206 whole entry, looked up): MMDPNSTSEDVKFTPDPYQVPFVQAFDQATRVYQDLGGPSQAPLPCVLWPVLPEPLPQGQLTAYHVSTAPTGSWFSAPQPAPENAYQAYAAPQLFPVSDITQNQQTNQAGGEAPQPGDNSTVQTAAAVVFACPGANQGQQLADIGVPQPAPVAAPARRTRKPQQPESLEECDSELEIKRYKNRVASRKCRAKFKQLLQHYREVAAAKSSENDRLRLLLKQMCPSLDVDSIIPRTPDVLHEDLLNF
Starred values were filed as active, the others as inactive; x = no result given. Compounds with a hit are over-represented: about 3.6% of the library has one in this group of screens.

SMILES | GRIN3A LBD mod | EBNA-1 inhibitor | FID counter | HCV NS3 hel inh | FGF22 binding | ZTA counter
COc1ccc(S(=O)(=O)Nc2ccc3c(c2)C(=O)N([C@@H](C)CO)C[C@H](C)[C@@H](CN(C)S(=O)(=O)c2c(C)noc2C)OCCCC[C@@H](C)O3)cc1 | x | x | x | x | 1 | x
Cc1ccccc1NC(=O)CNc1ccc(Cl)c(C(F)(F)F)c1 | -8 | 6 | 9 | -7 | x | -7
Cc1cccc2cc(CN(Cc3cccs3)C3(c4nnnn4C4CCCC4)CCCC3)c(=O)[nH]c12 | 11* | -10 | 2 | 6 | x | -16
Cn1cc(CN2CCN(CCO)CC2)c(-c2ccc(Oc3ccccc3)cc2)n1 | -2 | 5 | 13 | -7 | 43* | 12
CCOC(=O)C1CCCN(C(=O)/C=C/c2cc(OC)c(OC)c(OC)c2)C1 (configuration not stated) | -2 | -7 | -6 | 5 | 44* | -15
COC(=O)c1ccc(N/N=C/c2cc([N+](=O)[O-])cc(OC)c2O)cc1 | 30* | -7 | 5 | 7 | x | -6
O=C(c1ccc(S(=O)(=O)Cc2ccccc2F)c([N+](=O)[O-])c1)N1CCCCCC1 | -4 | 2 | -8 | -4 | 0 | 2
COc1cc(NS(=O)(=O)c2ccc(NC(=O)c3ccc(F)cc3)cc2)ncn1 | 13* | 6 | -19 | 32 | 0 | -15
O=C(/C=C/c1cccs1)NC(=S)Nc1ccc(S(=O)(=O)Nc2ccccc2C(F)(F)F)cc1 | 27* | 0 | -16 | 36 | 0 | 16
O=C(Nc1cccc(C(F)(F)F)c1)Nc1ccc(N2CCCC2)c(S(=O)(=O)Nc2ccccc2Cl)c1 | 30* | -2 | 13 | -19 | x | -3
CC(=O)c1ccc(NC(=O)C(C)OC(=O)C(C)Oc2cccc(C)c2)cc1 (configuration not stated) | 10* | 1 | -17 | 15 | 0 | -16
CO[C@@H]1CN(C)C(=O)c2ccc(NS(C)(=O)=O)cc2OC[C@H](C)N(Cc2cncnc2)C[C@@H]1C | x | x | x | x | 1 | x
CCCNC(=O)C[C@@H]1C[C@H]2c3cc(NC(=O)C4CCOCC4)ccc3O[C@H]2[C@@H](CO)O1 | x | x | x | x | 0 | x
O=C(NCC1CCCO1)c1cc(S(=O)(=O)N2CCCCC2)ccc1Cl (configuration not stated) | 0 | x | x | x | 0 | -3
CC(OC(=O)c1ccc(NS(=O)(=O)c2ccc3[nH]c(=O)[nH]c3c2)cc1)C(=O)Nc1ccc(Cl)cc1 (configuration not stated) | 15* | 2 | -19 | -15 | 0 | 18
CCCC#Cc1cnc2c(c1)C(=O)N([C@@H](C)CO)C[C@H](C)[C@@H](CN(C)C(=O)Nc1c(C)noc1C)O2 | x | x | x | x | 0 | x
CCOC(=O)CSc1cc(C)nc2ccc(OC)cc12 | 0 | -4 | -19 | -3 | 43* | -5
CN(C)C(=O)C[C@H]1CC[C@@H](NC(=O)NC2CCCCC2)[C@H](CO)O1 | x | x | x | x | -1 | x
CCOc1ccc(NC(=O)C(C)Oc2ccccc2C(=O)Nc2cccc(Cl)c2Cl)cc1 (configuration not stated) | 12* | 10 | 2 | 16 | x | 10
NC(=O)c1ncn([C@@H]2O[C@H](CO)[C@@H](O)[C@H]2O)n1 | -1 | -7 | 0 | 1 | 0 | -3
CCOC(=O)c1ccc(N/N=C/c2cc(Br)cc([N+](=O)[O-])c2O)cc1 | 19* | 2 | 4 | -4 | 0 | 19
Cc1ccc(-c2ccc3c(c2)O[C@@H](CN(C)C(=O)Nc2ccccc2)[C@@H](C)CN([C@@H](C)CO)S3(=O)=O)cc1 | x | x | x | x | 1.5* | x
COc1cc(COCC(O)CN2CCN(Cc3ccccc3)CC2)cc(OC)c1OC (configuration not stated) | -2 | -9 | 11 | -5 | 44* | -14
O=C(N/N=C/c1c[nH]c2ccccc12)c1ccc(Br)cc1 | 30* | -5 | 4 | -8 | 0 | 6
CSc1ncccc1C(=O)OCC(=O)Nc1cccc(S(=O)(=O)N2CCOCC2)c1 | 0 | x | x | x | 43* | x
CSCC[C@H](NC(=O)COc1cc2c(c3oc(=O)c(C)c(C)c13)CCC(C)(C)O2)C(=O)O | -2 | 6 | -12 | 15 | 0 | 4
COC(=O)c1c(NC(=O)COC(=O)c2ccc(NC(=O)CC#N)cc2)sc2c1CCCCC2 | 19* | -10 | -14 | 19 | 43 | -15
